Assay results: ChEMBL document CHEMBL1926666, “Synthesis of novel 3-cyclohexylpropanoic acid-derived nitrogen heterocyclic compounds and their evaluation for tuberculostatic activity” (Bioorg Med Chem, 2012)
In brackets after ≈: the same amount, converted by molar mass. Activity calls are given as the source filed them. The rule behind the calls is not given here.

Experiments:
Brevibacterium linens = experiment: Antibacterial activity against Brevibacterium linens ATCC 9174 after 24 hrs by M7-A7 CLSI method; format: functional; details: ATCC 9174, 24 h
Procedure, shortened: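 Compounds dissolved in 100% DMSO at 5 mg/mL, then 1 mg/mL in 10% DMSO; serial dilutions in broth from 100 µg/mL final. B. linens: nutrient broth 24 h at 30 °C, inoculum 1 McFarland, 24 h with compounds. P. acnes: thioglycolate broth 72 h at 33 °C, inoculum 0.5 McFarland, 72 h anaerobic with compounds. MIC = lowest concentration with no visible growth, confirmed by A655.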

[1] = Growth inhibition of human skin fibroblasts at 10 ug/ml after 72 hrs by MTT assay; parameters: species or system Skin fibroblast; details: read-out: GI
Procedure, shortened: (§1)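 Neonatal human dermal fibroblasts in high-glucose DMEM with 5% cosmic calf serum, seeded 3 × 10³ cells/well and exposed to compounds for 72 h. MTT then added for 2.5 h; formazan solubilised in isopropanol and read at 550 nm; signal proportional to cell number.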

[2] = test system: Mycobacterium tuberculosis; experiment: Antituberculosis activity against Mycobacterium tuberculosis H37Rv by twofold serial dilution method; format: functional
Procedure, shortened: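 Classical two-fold test-tube serial dilution in Youmans' modified Proskauer–Beck liquid medium with 10% bovine serum. Inocula from 14-day cultures. Compounds in ethylene glycol, 10 mg/mL stock, geometric dilutions in medium; 3.1, 6.2, 12.5, 25, 50 and 100 µg/mL evaluated. Incubation at 37 °C. MIC = lowest concentration inhibiting growth relative to a compound-free tube. INH, PZA and RMP served as reference drugs.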

[3] = Growth inhibition of human skin fibroblasts at 100 ug/ml after 72 hrs by MTT assay; parameters: species or system Skin fibroblast; details: read-out: GI; procedure, shortened: as §1
[4] = Stimulation of type 1 collagen output in human skin fibroblasts after at 100 ug/ml after 72 hrs by ELISA relative to control; format: functional, Skin fibroblast
Procedure, shortened: (§2)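 Neonatal human dermal fibroblasts in high-glucose DMEM with 5% calf serum, 3 × 10³ cells/well, 72 h compound exposure. Conditioned media assayed for type I collagen by sandwich ELISA (affinity-purified antibodies, streptavidin/avidin-HRP, ABTS, 405 nm), quantified against a purified human collagen I standard curve. Expressed as % of untreated control. MAP and bFGF (15 ng/mL) served as positive controls.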

Skin fibroblast = experiment: Stimulation of type 1 collagen output in human skin fibroblasts after at 10 to 100 ug/ml after 72 hrs by ELISA; format: functional; procedure, shortened: as §2

## O=[N+]([O-])c1cc(Cl)cc2[nH]c(CCC3CCCCC3)nc12
Brevibacterium linens
  MIC: > 100 mg/L
[1]
  inhibition at 72 h, 10 ug/ml: 0%
[2]
  MIC: 12.5 mg/L (≈ 40.6 µM)
[3]
  inhibition at 72 h, 100 ug/ml: 18%
[4]
  Activity: 166%

## C=CCNC(=S)NNC(=O)CCC1CCCCC1
Brevibacterium linens
  MIC: > 100 mg/L
[2]
  MIC: 50 mg/L (≈ 186 µM)
Skin fibroblast
  Activity: inactive

## S=c1[nH]nc(CCC2CCCCC2)n1-c1ccc(Cl)cc1
Brevibacterium linens
  MIC: > 100 mg/L
[2]
  MIC: 50 mg/L (≈ 155 µM)
Skin fibroblast
  Activity: inactive

## c1ccc2c(c1)ccc1nc(CCC3CCCCC3)[nH]c12
Brevibacterium linens
  MIC: > 100 mg/L
[1]
  inhibition at 72 h, 10 ug/ml: 16%
[2]
  MIC: 1.5 mg/L (≈ 5.39 µM)
[3]
  inhibition at 72 h, 100 ug/ml: 74%
Skin fibroblast
  Activity: inactive

## CSC(=S)NNC(=O)CCC1CCCCC1
Brevibacterium linens
  MIC: > 100 mg/L
[2]
  MIC: 50 mg/L (≈ 192 µM)
Skin fibroblast
  Activity: inactive

## NC(=O)c1cnccn1 [PYRAZINAMIDE]
[2]
  MIC: 25 mg/L (≈ 203 µM)

## CNC(=S)NNC(=O)CCC1CCCCC1
Brevibacterium linens
  MIC: > 100 mg/L
[2]
  MIC: 50 mg/L (≈ 205 µM)
Skin fibroblast
  Activity: inactive

## NNC(=O)c1ccncc1 [ISONIAZID]
[2]
  MIC: 0.5 mg/L (≈ 3.65 µM)

## S=c1[nH]nc(CCC2CCCCC2)n1C1CCCCC1
Brevibacterium linens
  MIC: > 100 mg/L
[2]
  MIC: 50 mg/L (≈ 170 µM)
Skin fibroblast
  Activity: inactive

## S=c1[nH]nc(CCC2CCCCC2)[nH]1
Brevibacterium linens
  MIC: > 100 mg/L
[2]
  MIC: 50 mg/L (≈ 237 µM)
Skin fibroblast
  Activity: inactive

## C=CCn1c(CCC2CCCCC2)n[nH]c1=S
Brevibacterium linens
  MIC: > 100 mg/L
[2]
  MIC: 50 mg/L (≈ 199 µM)
Skin fibroblast
  Activity: inactive

## c1ccc2nc3cc4[nH]c(CCC5CCCCC5)nc4cc3nc2c1
Brevibacterium linens
  MIC: > 100 mg/L
[1]
  inhibition at 72 h, 10 ug/ml: 0%
[2]
  MIC: 3.1 mg/L (≈ 9.38 µM)
[3]
  inhibition at 72 h, 100 ug/ml: 11%
Skin fibroblast
  Activity: inactive

## c1cnc2[nH]c(CCC3CCCCC3)nc2c1
Brevibacterium linens
  MIC: > 100 mg/L
[1]
  inhibition at 72 h, 10 ug/ml: 0%
[2]
  MIC: 25 mg/L (≈ 109 µM)
[3]
  inhibition at 72 h, 100 ug/ml: 41%
Skin fibroblast
  Activity: inactive

## O=C(CCC1CCCCC1)NNC(=S)Nc1ccc(Cl)cc1
Brevibacterium linens
  MIC: > 100 mg/L
[2]
  MIC: 50 mg/L (≈ 147 µM)
Skin fibroblast
  Activity: inactive

## Brc1cnc2[nH]c(CCC3CCCCC3)nc2c1
Brevibacterium linens
  MIC: > 100 mg/L
[1]
  inhibition at 72 h, 10 ug/ml: 17%
[2]
  MIC: 6.5 mg/L (≈ 21.1 µM)
[3]
  inhibition at 72 h, 100 ug/ml: 100%
Skin fibroblast
  Activity: inactive

## Cl.Cl.c1cc2nc(CCC3CCCCC3)[nH]c2cn1
Brevibacterium linens
  MIC: > 100 mg/L
[1]
  inhibition at 72 h, 10 ug/ml: 0%
[2]
  MIC: 25 mg/L
[3]
  inhibition at 72 h, 100 ug/ml: 0%
Skin fibroblast
  Activity: inactive

## CC1(C)CNc2nnc(CCC3CCCCC3)n2C1
Brevibacterium linens
  MIC: > 100 mg/L
[2]
  MIC: 50 mg/L (≈ 191 µM)
Skin fibroblast
  Activity: inactive

## O=C(CCC1CCCCC1)NN=C1SCCS1
Brevibacterium linens
  MIC: > 100 mg/L
[2]
  MIC: 50 mg/L (≈ 184 µM)
Skin fibroblast
  Activity: inactive

## S=c1[nH]nc(CCC2CCCCC2)o1
Brevibacterium linens
  MIC: > 100 mg/L
[2]
  MIC: 25 mg/L (≈ 118 µM)
Skin fibroblast
  Activity: inactive

## CO[C@H]1/C=C/O[C@@]2(C)Oc3c(C)c(O)c4c(O)c(c(/C=N/N5CCN(C)CC5)c(O)c4c3C2=O)NC(=O)/C(C)=C\C=C\[C@H](C)[C@H](O)[C@@H](C)[C@@H](O)[C@@H](C)[C@H](OC(C)=O)[C@@H]1C [RIFAMPIN]
[2]
  MIC: 1.2 mg/L (≈ 1.46 µM)

## O=C(CCC1CCCCC1)NNC(=S)NC1CCCCC1
Brevibacterium linens
  MIC: > 100 mg/L
[2]
  MIC: 50 mg/L (≈ 161 µM)
Skin fibroblast
  Activity: inactive

## CSC(=NNC(=O)CCC1CCCCC1)SC
Brevibacterium linens
  MIC: > 100 mg/L
[2]
  MIC: 50 mg/L (≈ 182 µM)
Skin fibroblast
  Activity: inactive

## Cn1c(CCC2CCCCC2)n[nH]c1=S
Brevibacterium linens
  MIC: > 100 mg/L
[2]
  MIC: 50 mg/L (≈ 222 µM)
Skin fibroblast
  Activity: inactive
